From ChEMBL document CHEMBL1138515, “Synthesis and biological characterization of B-ring amino analogues of potent benzothiadiazine hepatitis C virus polymerase inhibitors” (J Med Chem, 2009) come the findings set out here.

Structures are written as SMILES.

One data set has as its target Genome polyprotein (Hepatitis C virus genotype 1b (isolate Con1) (HCV), UniProt Q9WMX2). Put plainly: Inhibition of HCV1b Con1 NS5B assessed as [3H]UTP incorporation into RNA by scintillation counting.
The test system of data set [1] is Hepatitis C virus. Put plainly: Antiviral activity against HCV1a H77 infected in human Huh7 cells assessed as inhibition viral subgenomic replication. The data set is classed as functional, organism-based, Hepacivirus hominis. The conditions noted are these: genotype 1a H77, Huh-7. A digest of the protocol: (§1)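 Stable luciferase-reporter subgenomic replicon Huh-7 lines (1a H77; 1b Con1) were seeded at 5000 cells/well in DMEM with 5% FBS. The next day an eight-point half-log dilution series was added from DMSO stocks. After 3 days the cells were lysed, luciferin was added and luminescence was read. EC₅₀ came from percent inhibition of replication at each concentration.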

The nature of data set [2]: AUC (0 to infinity) in Sprague-Dawley rat at 5 mg/kg, po. The data set is classed as ADME, organism-based. The settings on record: plasma. More on the design: time infinity, dose 5 mg/kg, route oral. Summed up:
(§2)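 Overnight-fasted Sprague-Dawley rats (n = 3) received a single 5 mg/kg iv or oral dose in DMSO/PEG400 (1:9, v/v). Mean concentrations were fitted multiexponentially. AUC₀₋ₜ was calculated by linear trapezoidal rule and extrapolated to infinity using Cₜ divided by the terminal rate constant.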

Data set [3] in a line: Ratio of drug level in liver to plasma of Sprague-Dawley rat at 5 mg/kg, po after 6 hrs. The data set is classed as ADME, organism-based. More on the design: dose 5 mg/kg, route oral. The conditions noted are these: liver and plasma. Summed up:
(§3)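 Sprague-Dawley rats were given 5 mg/kg orally in DMSO/PEG400 (1:9, v/v). Separate animals were sampled for liver and plasma at 1, 6 and 12 h. Drug in liver (µg/g) and in plasma was measured by LC-MS, and liver/plasma ratios were taken at each time.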

Data set [4] is described as follows: Drug level in Sprague-Dawley rat liver at 5 mg/kg, po after 6 hrs. The data set is classed as ADME, organism-based. Also on record: dose 5 mg/kg, route oral. The settings on record: read-out: Drug uptake. A digest of the protocol: as §3
A short description of data set [5]: Ratio of drug level in liver to plasma of Sprague-Dawley rat at 5 mg/kg, po after 12 hrs. More on the design: dose 5 mg/kg, route oral. The data set is classed as ADME, organism-based. The settings on record: liver and plasma. A digest of the protocol:
as §3

Data set [6] can be described thus: Ratio of drug level in liver to plasma of Sprague-Dawley rat at 5 mg/kg, po after 1 hr. The data set is classed as ADME, organism-based. More on the design: dose 5 mg/kg, route oral. The conditions noted are these: liver and plasma. A digest of the protocol:
as §3

Data set [7] deals with Hepatitis C virus. The experiment in a line: Antiviral activity against HCV1b Con1 infected in human Huh7 cells assessed as inhibition viral subgenomic replication […]. The data set is classed as functional, organism-based, Hepacivirus hominis. The conditions noted are these: isolate Con1, Huh-7.
Data set [8] is described as follows: Cmax in Sprague-Dawley rat at 5 mg/kg, po. The data set is classed as ADME, organism-based. More on the design: dose 5 mg/kg, route oral. The conditions noted are these: in vivo. A digest of the protocol:
as §2

Data set [9] can be described thus: Drug level in Sprague-Dawley rat liver at 5 mg/kg, po after 1 hr. The data set is classed as ADME, organism-based. More on the design: dose 5 mg/kg, route oral. The conditions noted are these: read-out: Drug uptake. Summed up: as §3
Data set [10] relates to Hepatitis C virus. The experiment in a line: Antiviral activity against HCV1b Con1 infected in human Huh7 cells assessed as inhibition viral subgenomic replication. The settings on record: isolate Con1, Huh-7. The data set is classed as functional, organism-based, Hepacivirus hominis. A digest of the protocol: as §1
The nature of data set [11]: Drug level in Sprague-Dawley rat liver at 5 mg/kg, po after 12 hrs. Also on record: dose 5 mg/kg, route oral. The conditions noted are these: read-out: Drug uptake. The data set is classed as ADME, organism-based. Summed up:
as §3

Data set [12] in a line: Inhibition of HCV1a H77 NS5B assessed as [3H]UTP incorporation into RNA by scintillation counting. Also on record: species or system Hepatitis C virus (isolate H77). A digest of the protocol:
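Two-fold serial inhibitor dilutions were preincubated for 15 min at room temperature with NS5B (genotype 1a H77 or genotype 1b BK, 20-50 nM) in 20 mM Tris-Cl pH 7.4, 2 mM MnCl₂, 1 mM DTT, 1 mM EDTA and 60-125 µM GTP. Reactions were started with 20 µM CTP, 20 µM ATP, 1 µM ³H-UTP, 5 nM template RNA and RNase inhibitor, then run 2-4 h at room temperature.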

A short description of data set [13]: Clearance in Sprague-Dawley rat at 5 mg/kg, iv. The data set is classed as ADME, organism-based. More on the design: dose 5 mg/kg, route intravenous. The conditions noted are these: in vivo. A digest of the protocol: as §2
Data set [14] concerns Hepatitis C virus. The experiment in a line: Antiviral activity against HCV1a H77 assessed as inhibition of viral replication by cell-based replicon assay. The data set is classed as functional, organism-based, Hepacivirus hominis. The settings on record: genotype 1a H77. Summed up:
as §1
On the technique in general: A replicon is a self-replicating genome or part of one, used to study replication in cells.

Data set [15] can be described thus: Half life in Sprague-Dawley rat at 5 mg/kg, iv. The data set is classed as ADME, organism-based. Also on record: dose 5 mg/kg, route intravenous. The settings on record: in vivo. Summed up:
as §2

A short description of data set [16]: Oral bioavailability in Sprague-Dawley rat at 5 mg/kg. The data set is classed as ADME, organism-based. The conditions noted are these: in vivo. Summed up:
as §2

Genome polyprotein, sequence (Q9WMX2 2420-3010 limits assumed): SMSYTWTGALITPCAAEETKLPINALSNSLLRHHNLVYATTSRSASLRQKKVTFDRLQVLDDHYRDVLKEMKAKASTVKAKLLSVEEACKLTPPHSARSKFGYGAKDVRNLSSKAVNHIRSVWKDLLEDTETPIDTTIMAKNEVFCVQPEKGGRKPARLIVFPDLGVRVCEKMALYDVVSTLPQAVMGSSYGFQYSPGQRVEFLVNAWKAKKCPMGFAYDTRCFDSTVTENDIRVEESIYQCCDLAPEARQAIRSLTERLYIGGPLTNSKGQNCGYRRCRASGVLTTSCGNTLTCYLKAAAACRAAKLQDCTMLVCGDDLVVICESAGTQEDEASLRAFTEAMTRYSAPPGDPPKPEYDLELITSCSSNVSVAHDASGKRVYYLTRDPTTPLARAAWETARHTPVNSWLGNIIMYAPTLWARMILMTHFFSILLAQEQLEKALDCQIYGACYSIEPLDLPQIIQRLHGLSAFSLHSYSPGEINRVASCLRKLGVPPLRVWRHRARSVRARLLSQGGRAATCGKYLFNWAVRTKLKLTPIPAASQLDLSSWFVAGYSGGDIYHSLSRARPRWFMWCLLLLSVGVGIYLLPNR

The term IC50 denotes the concentration that gives 50% inhibition. As usually defined, the EC50 is the concentration at which the effect is half-maximal. By AUC(0-inf) is commonly meant the area under the concentration-time curve extrapolated to infinity. Low values mean less exposure, high ones more exposure. What is called Kp is the ratio of the level in a tissue or fluid to that in plasma or blood. For orientation: Cmax means the peak of the concentration-time curve. One may read the clearance as the rate of elimination divided by the concentration. By half-life is commonly meant the time needed for the level to fall by half in the phase considered. Broadly, the bioavailability is the share of a dose that reaches the circulation, judged against a reference dose that is usually intravenous. A lower bioavailability goes with poor availability. For `CC(C)CC[C@@]1(NCc2ccccc2)C(=O)C(C2=NS(=O)(=O)c3cc(NS(C)(=O)=O)ccc3N2)=C(O)c2ccccc21`, the IC50 turned out to be 16 nM on Genome polyprotein and 10 nM in [12]. Moreover, the EC50 amounted to 68 nM in the data set with Hepatitis C virus [1], 273 nM with Hepatitis C virus [7], 15 nM with Hepatitis C virus [10] and 16 nM in the data set on Hepatitis C virus [14]. In data set [2], this molecule had a total exposure AUC(0-inf) of 600 ng·h/mL. Further, in data set [3], the Kp at 6 h came to 6. In addition, the concentration at 6 h in data set [4] was 2350 ng/g. Besides, the Kp at 12 h in [5] amounted to 3. Moreover, the Kp at 1 h in data set [6] was determined as 12. In addition, the concentration in data set [8] peaked (Cmax) at 80 ng/mL. In addition, in [9], the concentration at 1 h turned out to be 3590 ng/g. Moreover, the concentration at 12 h in [11] was 880 ng/g. In data set [13], the clearance was 19.3 mL/min/kg. Further, in data set [15], the half-life is 1.7 h. This molecule displayed a bioavailability in [16] of 13.3%.
In the case of `Cc1cccc(C)c1CN[C@]1(CCC(C)(C)C)C(=O)C(C2=NS(=O)(=O)c3cc(NS(C)(=O)=O)ccc3N2)=C(O)c2ccccc21`, the half-maximal inhibitory concentration (IC50) on Genome polyprotein is 19 nM; in data set [12], 16 nM. The concentration for a half-maximal effect (EC50) stood at 10 nM with Hepatitis C virus [1], 270 nM in the data set with Hepatitis C virus [7] and 6 nM in the data set on Hepatitis C virus [10]. Moreover, the AUC(0-inf) in [2] came out at 4210 ng·h/mL. The concentration ratio (Kp) at 6 h in [3] is 15. Besides, in [4], the concentration at 6 h worked out at 4360 ng/g. In addition, the Kp at 12 h in data set [5] came to 11. For the same molecule, the Kp at 1 h in data set [6] came out at 12. In addition, the concentration in data set [8] peaked (Cmax) at 620 ng/mL. Further, the concentration at 1 h in [9] was 5860 ng/g. Moreover, the concentration at 12 h in [11] came out at 2110 ng/g. Further, the clearance in data set [13] is 11.7 mL/min/kg. The same molecule had a half-life in data set [15] of 3.1 h. The same molecule returned a bioavailability in data set [16] of 55.9%.
